Laboratory results taken from ChEMBL document CHEMBL1121573, “2-(Aminomethyl)phenols, a new class of saluretic agents. 1. Effects of nuclear substitution” (J Med Chem, 1980).
“And” between values parts separate entries of the source, which are not always exact repeats. Equal values may be shown once.

Key:
[1] = system: Rattus norvegicus; assay: Oral diuretic activity was evaluated by measuring Na+ excretion in Rat at 81 mg/kg […] (0-5 hr); assay type: ADME, organism-based, Urine; parameters: dose 81 mg/kg; conditions: in vivo
[2] = system: Rattus norvegicus; assay: Oral diuretic activity was evaluated by measuring K+ excretion in Rat at 9 mg/kg […] (0-5 hr); assay type: ADME, organism-based, Urine; parameters: dose 9 mg/kg
Outline: (§1)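 Female Charles-River rats (150–170 g) were kept overnight on a sugar diet with water ad libitum. Test substance was dissolved in DMF and diluted with water containing Tween 80 to a final 4% DMF vehicle, then given po in 5.0 mL. Rats were housed three per metabolism cage, and 0–5 h urine was assayed for Na⁺, K⁺ and Cl⁻ alongside concurrent placebo groups. Values are mequiv × 100 per cage, geometric means of three cages per dose.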

[3] = system: Rattus norvegicus; assay: Oral diuretic activity was evaluated by measuring Cl- excretion in Rat at 81 mg/kg after po administration (0-5 hr); conditions: in vivo
[4] = system: Rattus norvegicus; assay: Oral diuretic activity was evaluated by measuring K+ excretion in Rat at 27 mg/kg […] (0-5 hr); assay type: ADME, organism-based, Urine; parameters: dose 27 mg/kg; outline: as §1
[5] = system: Rattus norvegicus; assay: Oral diuretic activity was evaluated by measuring Na+ excretion in Rat at 27 mg/kg […] (0-5 hr); assay type: ADME, organism-based, Urine; parameters: dose 27 mg/kg; conditions: in vivo
Outline: (§2)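 Female Charles-River rats (150–170 g) were kept overnight on a sugar diet with water ad libitum. Compound was dissolved in DMF, then diluted with water containing Tween 80 (3 drops/100 mL) to a final 4% DMF, and given po in 5.0 mL. Rats were housed three per metabolism cage. Urine from 0–5 h was analysed for Na+, K+ and Cl−, with concurrent placebo controls. Values are mequiv × 100 per cage, geometric mean of three cages per dose.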

[6] = species: Rattus norvegicus; assay: Time taken for the decrease in arterial pressure was measured; assay type: functional, Artery
[7] = system: Rattus norvegicus; assay: Oral diuretic activity was evaluated by measuring Cl- excretion in Rat at 27 mg/kg […] (0-5 hr); assay type: ADME, organism-based, Urine; parameters: dose 27 mg/kg; conditions: in vivo
[8] = system: Rattus norvegicus; assay: Oral diuretic activity was evaluated by measuring Cl- excretion in Rat at 9 mg/kg […] (0-5 hr); assay type: ADME, organism-based, Urine; parameters: dose 9 mg/kg; conditions: in vivo; outline: as §1
[9] = system: Rattus norvegicus; assay: Oral diuretic activity was evaluated by measuring K+ excretion in Rat at 81 mg/kg after […] (0-5 hr); assay type: ADME, organism-based, Urine; parameters: dose 81 mg/kg; outline: as §1
[10] = system: Canis familiaris; assay: Compound administered intravenously was evaluated for salidiuretic activity measured as sodium ion excretion in Dog; Value ranges from 800-899; assay type: ADME, organism-based, Canis lupus familiaris, Urine; conditions: in vivo, iv
Outline: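 Conditioned female mongrel dogs, postabsorptive, water-loaded (500 mL po) 1 h before sodium pentobarbital anesthesia (30 mg/kg iv). Bladder catheter; creatinine 4 g sc; phosphate–mannitol buffer pH 7.4 infused (3.0 mL/min) throughout. […] Urine Na+ measured; response scored 0–6.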

[11] = system: Rattus norvegicus; assay: Oral diuretic activity was evaluated by measuring Cl- excretion in Rat at 27 mg/kg after […] ( 0-5 hr); assay type: ADME, organism-based, Urine; parameters: dose 27 mg/kg, route intraperitoneal; conditions: in vivo
[12] = system: Canis familiaris; assay: Oral diuretic activity was evaluated by measuring Cl- excretion in dog at 5.4 mg/kg after […] ( 0-6 hr); assay type: ADME, organism-based, Canis lupus familiaris, Urine; parameters: dose 5.4 mg/kg, route intraperitoneal; conditions: in vivo
[13] = system: Canis familiaris; assay: Oral diuretic activity was evaluated by measuring Na+ excretion in dog at 16.2 mg/kg after […] ( 0-6 hr); assay type: ADME, organism-based, Canis lupus familiaris, Urine; parameters: dose 16.2 mg/kg; conditions: in vivo
Outline: (§3)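 Dogs; spontaneous urine was pooled with bladder urine drained by catheter at the end of 6 h. Urine volume was measured, and aliquots were assayed for Na+, K+ and Cl− by standard methods. Values are geometric means, expressed as mequiv over 0–6 h.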

[14] = system: Canis familiaris; assay: Oral diuretic activity was evaluated by measuring Cl- excretion in dog at 16.2 mg/kg after […] ( 0-6 hr); assay type: ADME, organism-based, Canis lupus familiaris, Urine; parameters: dose 16.2 mg/kg, route intraperitoneal; conditions: in vivo
[15] = system: Rattus norvegicus; assay: Oral diuretic activity was evaluated by measuring Na+ excretion in Rat at 9 mg/kg […] ( 0-5 hr); assay type: ADME, organism-based, Urine; parameters: dose 9 mg/kg; conditions: in vivo, ip; outline: as §2
[16] = system: Rattus norvegicus; assay: Oral diuretic activity was evaluated by measuring Na+ excretion in Rat at 27 mg/kg […] ( 0-5 hr); assay type: ADME, organism-based, Urine; parameters: dose 27 mg/kg; outline: as §2
[17] = system: Canis familiaris; assay: Oral diuretic activity was evaluated by measuring Cl- excretion in dog at 1.8 mg/kg after […] ( 0-6 hr); assay type: ADME, organism-based, Canis lupus familiaris, Urine; parameters: dose 1.8 mg/kg, route intraperitoneal; conditions: in vivo
[18] = Compound administered orally at a dose of 5 mg/kg was evaluated for salidiuretic activity measured as sodium ion excretion in Rat; assay type: organism-based; parameters: dose 5 mg/kg; conditions: Urine
Outline: (§4)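 Female Charles-River rats (150–170 g), overnight on sugar diet with water ad libitum. Compound dissolved in DMF, diluted with water containing Tween 80 (final 4% DMF), given po in 5.0 mL; concurrent vehicle placebo. Three rats per metabolism cage; 0–5 h urine analysed for Na+, K+, Cl-. Values: mequiv × 100 per cage, geometric means of three cages per dose; scored 0–6 by Na+.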

[19] = system: Canis familiaris; assay: Oral diuretic activity was evaluated by measuring Na+ excretion in dog at 5.4 mg/kg after ip administration ( 0-6 hr); assay type: ADME, organism-based, Canis lupus familiaris, Urine; parameters: dose 5.4 mg/kg, route intraperitoneal; conditions: in vivo
Outline: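 Urine collected over 0–6 h: spontaneous voids were pooled with bladder urine taken by catheterization at 6 h. Urine volume was measured, and aliquots were analysed for Na+, K+ and Cl− by standard methods. Electrolyte excretion is reported as geometric means.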

[20] = system: Rattus norvegicus; assay: Oral diuretic activity was evaluated by measuring K+ excretion in Rat at 3 mg/kg after […] ( 0-5 hr); assay type: ADME, organism-based, Urine; parameters: dose 3 mg/kg; outline: as §1
[21] = system: Rattus norvegicus; assay: Evaluated for salidiuretic activity measured as sodium ion excretion in Rat, administered orally at a dose of 50 mg/kg; assay type: functional, Urine; parameters: unit not given beside the values; conditions: route oral; outline: as §4
[22] = system: Canis familiaris; assay: Oral diuretic activity was evaluated by measuring K+ excretion in dog at 0.6 mg/kg after […] ( 0-6 hr); assay type: ADME, organism-based, Canis lupus familiaris, Urine; parameters: dose 0.6 mg/kg, route intraperitoneal; conditions: in vivo
[23] = system: Canis familiaris; assay: Oral diuretic activity was evaluated by measuring K+ excretion in dog at 1.8 mg/kg after ip administration ( 0-6 hr); assay type: ADME, organism-based, Canis lupus familiaris, Urine; parameters: dose 1.8 mg/kg, route intraperitoneal; conditions: in vivo
Outline: (§5)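 Spontaneous urine was pooled with bladder urine collected by catheterization at 6 h. Volume was measured and Na+, K+ and Cl− were determined by standard methods. Values are geometric means.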

[24] = system: Canis familiaris; assay: Oral diuretic activity was evaluated by measuring Na+ excretion in dog at 1.8 mg/kg after […] ( 0-6 hr); assay type: ADME, organism-based, Canis lupus familiaris, Urine; parameters: dose 1.8 mg/kg; conditions: in vivo; outline: as §3
[25] = system: Rattus norvegicus; assay: Oral diuretic activity was evaluated by measuring Na+ excretion in Rat at 81 mg/kg […] ( 0-5 hr); assay type: ADME, organism-based, Urine; parameters: dose 81 mg/kg; outline: as §2
[26] = system: Rattus norvegicus; assay: Oral diuretic activity was evaluated by measuring Cl- excretion in Rat at 9 mg/kg […] ( 0-5 hr); assay type: ADME, organism-based, Urine; parameters: dose 9 mg/kg; conditions: in vivo; outline: as §1
[27] = system: Canis familiaris; assay: Oral diuretic activity was evaluated by measuring Na+ excretion in dog at 0.6 mg/kg after ip administration ( 0-6 hr); assay type: ADME, organism-based, Canis lupus familiaris, Urine; parameters: dose 0.6 mg/kg, route intraperitoneal; conditions: in vivo; outline: as §5
[28] = system: Canis familiaris; assay: Oral diuretic activity was evaluated by measuring Cl- excretion in dog at 0.6 mg/kg after […] ( 0-6 hr); assay type: ADME, organism-based, Canis lupus familiaris, Urine; parameters: dose 0.6 mg/kg, route intraperitoneal; conditions: in vivo
[29] = Evaluated for salidiuretic activity measured as sodium ion excretion in Rat, administered orally at a dose of 16.5 mg/kg; assay type: organism-based; parameters: dose 16.5 mg/kg; conditions: Urine; outline: as §4
[30] = system: Rattus norvegicus; assay: Compound administered orally at a dose of 1 mg/kg was evaluated for salidiuretic activity measured as sodium ion excretion in Rat; conditions: in vivo, po
[31] = system: Rattus norvegicus; assay: Oral diuretic activity was evaluated by measuring K+ excretion in Rat at 27 mg/kg after po administration ( 0-5 hr); conditions: in vivo
[32] = system: Canis familiaris; assay: Oral diuretic activity was evaluated by measuring K+ excretion in dog at 16.2 mg/kg after ip administration ( 0-6 hr); assay type: ADME, organism-based, Canis lupus familiaris, Urine; parameters: dose 16.2 mg/kg, route intraperitoneal; conditions: in vivo; outline: as §5
[33] = system: Canis familiaris; assay: Oral diuretic activity was evaluated by measuring K+ excretion in dog at 5.4 mg/kg after ip administration ( 0-6 hr); assay type: ADME, organism-based, Canis lupus familiaris, Urine; parameters: dose 5.4 mg/kg, route intraperitoneal; conditions: in vivo; outline: as §5
[34] = system: Rattus norvegicus; assay: Oral diuretic activity was evaluated by measuring K+ excretion in Rat at 9 mg/kg […] ( 0-5 hr); assay type: ADME, organism-based, Urine; parameters: dose 9 mg/kg; outline: as §1
[35] = system: Rattus norvegicus; assay: Oral diuretic activity was evaluated by measuring K+ excretion in Rat at 81 mg/kg […] ( 0-5 hr); assay type: ADME, organism-based, Urine; parameters: dose 81 mg/kg; outline: as §1
[36] = system: Rattus norvegicus; assay: Oral diuretic activity was evaluated by measuring Cl- excretion in Rat at 3 mg/kg after […] ( 0-5 hr); assay type: ADME, organism-based, Urine; parameters: dose 3 mg/kg, route intraperitoneal; conditions: in vivo
[37] = system: Rattus norvegicus; assay: Oral diuretic activity was evaluated by measuring Cl- excretion in Rat at 81 mg/kg after po administration ( 0-5 hr); conditions: in vivo
[38] = system: Rattus norvegicus; assay: Maximum fall in mean arterial blood pressure was measured in SH rats when compound was administered at 20 mg/kg perorally; assay type: functional; conditions: route oral
[39] = system: Rattus norvegicus; assay: Oral diuretic activity was evaluated by measuring Na+ excretion in Rat at 3 mg/kg […] ( 0-5 hr); assay type: ADME, organism-based, Urine; parameters: dose 3 mg/kg; conditions: in vivo, ip; outline: as §2

For NNc1nncc2ccccc12 [HYDRALAZINE], the Diuretic activity [1] was 0.17, the Diuretic activity [2] was 0.27 and the Diuretic activity [3] was 0.01. For the same compound, the Diuretic activity [4] was 0.07, the Diuretic activity [5] was 0.04 and the Duration [6] was 8 h and 18 h. The Diuretic activity [7] was 0.02, the Diuretic activity [8] was 0.02 and the Diuretic activity [9] was 0.11.
CC(C)(C)c1cc(CN)c(O)c(C(=O)O)c1.Cl showed a Diuretic activity [10] of 800.
In the case of CCc1c(Cl)c(C)c(CN)c(O)c1Cl.Cl, the Diuretic activity [11] is reported as 3.14, the Diuretic activity [12] is reported as 37.15 and the Diuretic activity [13] is reported as 33.33. It also gave a Diuretic activity [14] of 38.78, a Diuretic activity [15] of 2.02 and a Diuretic activity [16] of 2.17. It also gave a Diuretic activity [17] of 22.93, a Diuretic activity [18] of 2.6 and a Diuretic activity [19] of 33.15. For the same compound, the Diuretic activity [20] was 0.44, the Diuretic activity [21] was 3.6 and the Diuretic activity [22] was 2.01. For the same compound, the Diuretic activity [23] was 3.62, the Diuretic activity [24] was 19.43 and the Diuretic activity [25] was 2.29. For the same compound, the Diuretic activity [26] was 2.84, the Diuretic activity [27] was 8.12 and the Diuretic activity [28] was 9.91. For the same compound, the Diuretic activity [29] was 3.3, the Diuretic activity [30] was 0.7 and the Diuretic activity [31] was 0.55. The Diuretic activity [32] was 6.25, the Diuretic activity [33] was 5.9 and the Diuretic activity [34] was 0.56. The Diuretic activity [35] was 0.44, the Diuretic activity [36] was 1.62 and the Diuretic activity [37] was 3.2. It also gave an MAP [38] of 10 mmHg and a Diuretic activity [39] of 1.14.
